# Screening results (PubChem)
# Rows were chosen to be rich in hits. Some 5.9% of all compounds tested hit in one or more screens of this group.
# Pf Dd2 growth: P. falciparum Dd2 growth inhibitors, primary screen, SYBR Green fluorescence, single dose replicates; 72 h; hits give low values; activity change, % at 10 µM; hit rate 2.3% among 94,000; AID 1159554, 2015; in the data active = activity change below about -80%; inconclusive = no clear call, values can overlap the other calls
# KDM4C inh: inhibitors of GASC-1 (KDM4C) histone demethylase, primary screen, biochemical, single concentration HTS | Lysine-specific demethylase 4C (Homo sapiens), Q9H3R0 | GST-KDM4C 2-372, H3K9me3 peptide, LANCE TR-FRET | inhibition, % at 12.5 µM | hit rate 0.15% among 96,000 | AID 720574, 2013;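 active = mean replicate inhibition above about 25%, with at least 55% of replicates also reaching it, limit read from the data, passing the limit was not always enough; inconclusive = only one of those two conditions met; inactive = neither condition met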
# Target sequence (Q9H3R0 2-372 limits assumed): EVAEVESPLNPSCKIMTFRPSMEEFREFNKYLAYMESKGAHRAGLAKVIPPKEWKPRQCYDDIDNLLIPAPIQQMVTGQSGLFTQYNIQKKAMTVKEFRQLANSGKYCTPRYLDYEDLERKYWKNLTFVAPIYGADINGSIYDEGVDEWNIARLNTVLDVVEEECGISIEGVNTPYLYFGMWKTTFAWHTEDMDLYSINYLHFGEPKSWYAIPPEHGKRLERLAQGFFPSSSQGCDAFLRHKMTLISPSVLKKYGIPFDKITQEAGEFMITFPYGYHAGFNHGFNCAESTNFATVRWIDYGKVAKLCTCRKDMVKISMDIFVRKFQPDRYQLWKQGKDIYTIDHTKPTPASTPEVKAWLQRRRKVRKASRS
#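 Material: GST-tagged GASC-1 (JMJD2C) catalytic fragment, aa 2-372. Input: enzyme final amount 10 nM. Medium: HEPES buffer, pH 7.5, plus ascorbate. Reagent: H3K9me3 peptide substrate, Fe(II), 2-oxoglutarate. Doses: single dose. Times: reaction 30 min RT, detection step 1 h RT. Measured by: LANCE TR-FRET. Evaluation: Fall in 671/618 emission ratio as inhibition.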
# T cruzi growth-1: T. cruzi intracellular proliferation inhibitors, primary screen, cell-based, beta-gal Tulahuen parasites, NIH3T3 host, luminescence | hit rate 5.9% among 77,000 | inhibition, % at 8.34 µM | T. cruzi beta-gal in NIH3T3, GalScreen luminescence, 90 h;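 active = mean inhibition above about 93%, with at least 55% of replicates each passing it, limit read from the data, passing the limit was not always enough; inconclusive = only one of those two conditions holds; inactive = neither condition holds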
# IDH1 mut inh: inhibitors of IDH1 R132H reductase, primary screen, biochemical, plate reader, single point | inhibition, % at 10 µM | hit rate 0.18% among 70,000 | diaphorase/resazurin fluorescence, 60 min | Isocitrate dehydrogenase [NADP] cytoplasmic (Homo sapiens), O75874; in the data active = inhibition above about 34%; inconclusive = no clear call, values can overlap the other calls; inactive = below about 11%;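 note: 0% = DMSO and 100% = no enzyme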
# T cruzi growth-2: T. cruzi intracellular proliferation inhibitors, confirmation, cell-based, NIH3T3 host, beta-gal parasite, luminescence, cherry-pick; shares compounds with T cruzi growth-1; T. cruzi beta-gal in NIH3T3, GalScreen luminescence, 90 h; inhibition, % at 8.35 µM; hit rate 72% among 5,600; AID 651739, 2012;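 active = mean replicate inhibition above about 95% and at least 55% of replicates individually reaching it, limit read from the data; inconclusive = only one of the two criteria is met; inactive = neither criterion is met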
# T cruzi growth-3: inhibitors of intracellular T. cruzi replication, confirmation, NIH3T3 host cells, beta-gal parasites, cherry-pick, set 2 | shares compounds with T cruzi growth-1 | T. cruzi beta-gal in NIH3T3, GalScreen luminescence, 90 h | hit rate 21% among 5,600 | inhibition, % at 2.09 µM;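 active = mean inhibition above about 95%, with at least 55% of replicates also reaching it, limit read from the data; inconclusive = meets just one of the two conditions; inactive = meets neither condition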;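 note: plate controls were neutral control median for no effect and positive control median for full effect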
# 3T3 cytotox: cytotoxicity in mouse NIH/3T3 fibroblasts, confirmation, cytotoxicity control for T. cruzi proliferation inhibitor project, cell-based, cherry-pick, single point; shares compounds with T cruzi growth-1; NIH/3T3 viability, CellTiter-Glo ATP luminescence, 90 h; cytotoxicity (signal decrease), % at 8.35 µM; hit rate 14% among 5,600; AID 651742, 2012;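 active = mean signal decrease across replicates above about 35% based on untreated-well scatter, with enough replicates individually passing, limit read from the data; inconclusive = no rule stated though some were filed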;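 note: 0% = median of neutral control wells and 100% = median of positive control wells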
# NIH3T3 tox 2: NIH/3T3 fibroblast cytotoxicity, confirmation, cytotoxicity control, cell-based, cherry-pick, single point, set 2 | AID 651744, 2012 | inhibition, % at 24.9 µM | shares compounds with T cruzi growth-1 | hit rate 56% among 5,600 | NIH/3T3 viability, CellTiter-Glo ATP luminescence, 90 h;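 active = mean loss of cell viability signal at or above a set limit, and enough replicates individually reaching it; inconclusive = meets only the mean limit or only the replicate share; inactive = meets neither condition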;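 note: 0% = median of neutral control wells and 100% = median of positive control wells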
# Active calls of the source: *; ? = inconclusive; / = not tested or not shown.
SMILES,Pf Dd2 growth,KDM4C inh,T cruzi growth-1,IDH1 mut inh,T cruzi growth-2,T cruzi growth-3,3T3 cytotox,NIH3T3 tox 2
O=c1[nH]nc(SCCS(=O)(=O)c2ccc(F)cc2)n1Cc1ccco1,/,/,/,0,/,/,/,/
CSc1cccc(NC(=O)CN(C)S(=O)(=O)c2c(C)cc(C)cc2C)c1,/,/,/,0,/,/,/,/
C[C@@H]1CCCCO[C@@H](CN(C)C(=O)Cc2ccccc2)[C@H](C)CN([C@H](C)CO)C(=O)c2cc(NC(=O)NC3CCCCC3)ccc2O1,-17,1,100*,0,108*,26,10,26*
CCCN1[C@@H]2c3ccc(-c4ccccc4F)c(=O)n3C[C@@H]2[C@@H](CO)[C@@H]1C(=O)NCC,8,2,98*,/,21,-15,4,-6
OC[C@@H]1[C@H](c2ccc(-c3ccccc3)cc2)[C@H]2CN(Cc3cncnc3)CCCCN12,6,1,101*,/,?,80,13,53*
CCCNC(=O)[C@@H]1[C@@H](CO)[C@@H]2Cn3c(ccc(-c4cccc(F)c4)c3=O)[C@H]1N2C(=O)c1ccccn1,12,0,103*,/,?,27,-20,-1
CC(C)CC#Cc1ccc2c(c1)O[C@@H](CN(C)C(=O)c1cccc(F)c1)[C@@H](C)CN([C@H](C)CO)S2(=O)=O,-23,-1,120*,1,99*,92,23,106*
Cc1ccccc1S(=O)(=O)N1[C@H](C#N)[C@@H](c2ccc(-c3ccccc3)cc2)[C@@H]1CO,-2,0,67,/,/,/,/,/
O=C(CSc1nc2ccccc2s1)NO,/,/,/,0,/,/,/,/
COc1ccc(NC(=O)N(C)C[C@@H]2Oc3ncc(C#Cc4ccc(C(F)(F)F)cc4)cc3C(=O)N([C@H](C)CO)C[C@@H]2C)cc1,-73,-1,108*,-1,101*,?,10,104*
CC(C)CC#Cc1ccc([C@H]2[C@H](CO)N3CCCCN(C(=O)NC4CCCC4)C[C@@H]23)cc1,-35,-2,113*,/,93,87,43*,103*
CS(=O)(=O)N(CC(=O)NC1CCCCC1)c1ccc(Cl)cc1Cl,/,/,/,0,/,/,/,/
O=C(Nc1cccc(F)c1)N1CCCCN2[C@@H](CO)[C@H](c3ccc(C#CC4CC4)cc3)[C@@H]2C1,-19,0,?,/,93,102*,105*,106*
Cc1ccc(S(=O)(=O)Nc2cccc3c2O[C@@H](CN(C)Cc2ccc(C(F)(F)F)cc2)[C@@H](C)CN([C@@H](C)CO)C3=O)cc1,-23,-2,61,0,/,/,/,/
N#CCc1ccc(NC(=O)Cc2ccccc2[N+](=O)[O-])cc1,/,/,/,0,/,/,/,/
C[C@@H]1CN([C@@H](C)CO)S(=O)(=O)c2ccc(-c3ccccc3)cc2O[C@H]1CN(C)Cc1cccc(F)c1,-65,-1,122*,-1,99*,?,40*,103*
Cc1noc(C)c1S(=O)(=O)Nc1cccc2c1O[C@@H](CN(C)Cc1ccccc1)[C@@H](C)CN([C@H](C)CO)C2=O,14,0,9,-2,/,/,/,/
COCC(=O)N(C)C[C@H]1[C@H](c2ccc(-c3cccnc3)cc2)[C@H](CO)N1C(C)=O,24,-1,101*,/,7,0,-26,-13
O=C(CSc1nnnn1-c1ccccc1)Nc1ccc(Oc2ccccc2)cc1,/,/,/,0,/,/,/,/
C[C@H](CO)N1C[C@H](C)[C@@H](CN(C)C(=O)CN(C)C)Oc2cc(C#CCN(C)C)ccc2S1(=O)=O,8,5,-2,-3,/,/,/,/
CCC(=O)N[C@@H]1C=C[C@H](CC(=O)NCC2CCCCC2)O[C@@H]1CO,-11,2,82,-1,/,/,/,/
COc1ccc(C#Cc2ccc([C@H]3[C@@H](CO)N4CCCCN(C(=O)c5ccncc5)C[C@H]34)cc2)cc1,-51,1,101*,/,102*,63,26,106*
C[C@H](CO)N1C[C@H](C)[C@H](CN(C)S(=O)(=O)c2ccc(F)cc2)Oc2ncc(C#Cc3ccc(F)cc3)cc2C1=O,-30,-2,113*,1,108*,48,34,36*
CC1(C)CC(=O)C2=C(C1)N(Cc1ccco1)C(=O)C2(NC(=O)c1ccco1)C(F)(F)F (stereo unspecified),/,/,/,0,/,/,/,/
COCCN(C[C@@H]1N[C@@H](CO)[C@@H]1c1ccc(-c2cccc(F)c2)cc1)C(C)=O,2,2,105*,/,102*,39,-22,14
C[C@H]1CCCCO[C@H](CN(C)Cc2ccc3c(c2)OCO3)[C@@H](C)CN([C@@H](C)CO)C(=O)c2cc(NC(=O)Nc3ccc4c(c3)OCO4)ccc2O1,-65,0,100*,-2,99*,110*,32,106*
CN1c2ccc(-c3ccccc3)cc2[C@@H]2[C@@H](CCN2C(=O)c2ccc3c(c2)OCO3)[C@H]1CO,6,-2,106*,/,105*,108*,9,30*
C[C@@H]1CN([C@H](C)CO)C(=O)c2c(c3ccccc3n2C)-c2ccccc2CO[C@@H]1CN(C)S(=O)(=O)c1ccc([N+](=O)[O-])cc1,-69,9,/,/,/,/,/,/
C[C@@H]1CN([C@@H](C)CO)S(=O)(=O)c2ccc(-c3ccc(F)cc3)cc2O[C@H]1CN(C)C(=O)C1CCCCC1,-66,-3,105*,/,101*,73,52*,47*
COc1ccc(-c2nnc3c4ccccc4c(C)nn23)cc1S(=O)(=O)NC(C)c1ccccc1 (stereo unspecified),/,/,/,0,/,/,/,/
